Several values for one entry are separate records, joined by “and”; a condition that tells them apart may be missing. Equal values may be shown once.
Key:
MEC-1 = test: Proliferation of MEC-1 cells; assay type: cell-based, human; conditions: for proliferation: MEC-1, increasing doses, 72h
OCI-LY1 = test: Proliferation of OCI-LY1 cells; assay type: cell-based, human; conditions: for proliferation: OCI-LY1, increasing doses, 72h
primary CLL cells = test: Proliferation of CpG stimulated primary CLL cells; assay type: cell-based, human; conditions: for proliferation of CpG stimulated primary CLL cells: increasing doses, 72h continuously or 4h followed by washout
In short: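 Primary CLL cells came from patients meeting 2008 IWCLL criteria. They were either stimulated with CpG oligonucleotides (TLR9 agonist) or left unstimulated (basal). Cells were given increasing concentrations of test compound, either continuously for 72 h or for 4 h followed by washout. Proliferation was measured by MTS assay. Data are shown per individual patient, with averages.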

[1] = tested on: stromal cells (9–15c and Hs27); test: Stromal cell viability; assay type: cell-based
[2] = tested on: Ba/F3 (murine interleukin-3 dependent pro-B cell line) splenomegaly
Half-life in rodents = conditions: in vivo
[3] = tested on: Eμ-Myc/TCL1 leukemia/lymphoma
BET family members = test: Blocking interactions mediated by the four BET family members; assay type: biochemical
[4] = biological target: T1, bromodomain of EP300 (p300) (Homo sapiens, UniProt Q09472); test: Binding affinity
T1 sequence (Q09472 1049-1156 limits assumed): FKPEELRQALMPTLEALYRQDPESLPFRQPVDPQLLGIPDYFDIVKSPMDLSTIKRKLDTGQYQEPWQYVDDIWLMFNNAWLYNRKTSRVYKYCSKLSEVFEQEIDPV

bromodomain of CBP = bromodomain of CBP (Homo sapiens, UniProt Q92793); test: Binding affinity
Chain of bromodomain of CBP (Q92793 1085-1192 limits assumed): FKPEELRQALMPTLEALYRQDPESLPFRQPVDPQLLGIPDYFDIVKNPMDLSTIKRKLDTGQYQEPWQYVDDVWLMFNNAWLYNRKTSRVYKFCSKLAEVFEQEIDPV

[5] = Plasma levels in wild type B6 mice; assay type: in vivo; conditions: B6, mouse, oral, 20 mg/kg
healthy T-cells = test: Proliferation of healthy T-cells stimulated with CD3/CD28 agonist antibodies; assay type: cell-based, human; conditions: washout conditions
Half-life in dogs = conditions: dog, in vivo
[6] = tested on: Eμ-TCL1 CD5/CD19 positive CLL-like leukemia; test: Eμ-TCL1 transgenic mice with de novo leukemia, tumor burden; assay type: in vivo, mouse
[7] = tested on: primary CLL cells co-cultured on stromal cells (9–15c and Hs27); test: CLL cell viability in stromal co-culture; assay type: cell-based, human; conditions: 1, 2 or 5μM, 72 h
[8] = Plasma exposure in Ba/F3 splenomegaly mouse model; assay type: in vivo; conditions: 2 mg/kg
[9] = Plasma drug levels in MV4-11 tumor xenograft SCID mice; assay type: in vivo; conditions: mouse

Cc1sc2c(c1C)C(c1ccc(Cl)cc1)=N[C@@H](CC(=O)OC(C)(C)C)c1nnc(C)n1-2 [JQ1, reference compound]
proliferation (MEC-1): Dose dependent decrease of proliferation
proliferation (OCI-LY1): Dose dependent decrease of proliferation
proliferation of CpG stimulated primary CLL cells (primary CLL cells): Dose-dependent decrease of proliferation

Cc1noc(C)c1-c1cnc2c(-c3ccc(C(=O)O)cc3)cn([C@@H](C)c3ccccn3)c2c1 [PLX51107]
IC50 compared to iBET762, JQ1, or OTX015 (MEC-1; MEC-1): lower IC50
proliferation (MEC-1): Dose dependent decrease of proliferation
effect on stromal cell viability [1]: no effect on stromal cell viability
inhibition of splenomegaly ([2]; 2 mg/kg PLX51107 dose): Approximately 75%
tolerability ([2]; mouse, in vivo): well tolerated
half-life (Half-life in rodents): < 3 h
survival ([3]; 20 mg/kg, qd, oral gavage, 70 days treatment): significantly prolonged survival
tolerability ([3]; mouse, in vivo): well tolerated
potency in blocking interactions mediated by the four BET family members (BET family members): low nanomolar potency
Kd [4]: ~100 nM
Kd (bromodomain of CBP): ~100 nM
AUC(0-t) [5]: 96700 ng·h/mL and 220 µM·h
IC50 compared to iBET762, JQ1, or OTX015 (OCI-LY1; OCI-LY1): lower IC50
proliferation (OCI-LY1): Dose dependent decrease of proliferation
anti-proliferative effect (healthy T-cells): no anti-proliferative effect
half-life (Half-life in dogs): < 3 h
inhibition of proliferation or toxicity (primary CLL cells; CLL cells under basal condition): not observed
proliferation of CpG stimulated primary CLL cells (primary CLL cells): Dose-dependent decrease of proliferation
leukemic disease burden in peripheral blood and spleen vs vehicle ([6]; 20 mg/kg daily, oral gavage, eight days): significantly reduced leukemic disease burden
reduction of tumor burden compared with OTX015 (50 mg/kg, qd) ([6]; PLX51107 20 mg/kg, qd, thirty day study): more effective than OTX015
cytotoxicity on CLL cells [7]: induces significant cytotoxicity
AUC(0-t) [8]: 17700 ng·h/mL and 40 µM·h
AUC(0-t) [9]: 90100 ng·h/mL and 205 µM·h
half-life [9]: 2.8 h

Cc1sc2c(c1C)C(c1ccc(Cl)cc1)=N[C@@H](CC(=O)Nc1ccc(O)cc1)c1nnc(C)n1-2 [OTX015, reference compound]
proliferation (MEC-1): Dose dependent decrease of proliferation
efficacy on splenomegaly relative to 2 mg/kg PLX51107 ([2]; 25 mg/kg OTX015): same level of efficacy
proliferation (OCI-LY1): Dose dependent decrease of proliferation
proliferation of CpG stimulated primary CLL cells (primary CLL cells): Dose-dependent decrease of proliferation

CCNC(=O)C[C@@H]1N=C(c2ccc(Cl)cc2)c2cc(OC)ccc2-n2c(C)nnc21 [iBET762]
proliferation of CpG stimulated primary CLL cells (primary CLL cells): Dose-dependent decrease of proliferation

From PMC5882533 (Cancer discovery, 2018)
